The source of these data is publication PMC3823501 (Cancer research, 2013).

Where two headings read alike, the source gives them in different places.

Series [1] concerns KB-HURs cells. The following applies: cited from earlier work.
For series [2] the following is noted: patients; cited from earlier work.
A short description of series [3]: Pharmacokinetics in mice, HPLC-MS/MS of plasma. Type of series: in vivo, mouse. An outline of the steps:
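Mice received 800 mg/kg test compound orally or intravenously. Plasma levels were measured by HPLC-tandem mass spectrometry (Agilent 1100 capillary LC with triple-quadrupole MS). Oral bioavailability was derived by comparison with the intravenous route.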

For the next series, the target named is T1, recombinant hRRM2/hRRM1 (Homo sapiens, UniProt P31350).
T1 sequence (P31350 1-389): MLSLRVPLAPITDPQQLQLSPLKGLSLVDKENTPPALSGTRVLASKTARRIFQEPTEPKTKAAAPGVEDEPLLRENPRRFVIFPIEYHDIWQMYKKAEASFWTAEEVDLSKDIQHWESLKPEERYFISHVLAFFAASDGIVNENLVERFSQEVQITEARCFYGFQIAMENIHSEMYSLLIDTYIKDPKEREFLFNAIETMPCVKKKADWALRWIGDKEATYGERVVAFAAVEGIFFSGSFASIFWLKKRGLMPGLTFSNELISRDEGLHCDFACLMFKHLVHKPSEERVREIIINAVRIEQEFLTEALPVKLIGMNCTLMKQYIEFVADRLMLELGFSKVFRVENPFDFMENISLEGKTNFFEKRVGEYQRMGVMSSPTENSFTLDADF
Nature of the series: [3H] CDP reduction assay, recombinant hRRM2/hRRM1. Type of series: biochemical.

Series [4] has as its target T2, RNR in MOLT-4 tumor xenografts (Homo sapiens, UniProt P31350).
T2 sequence (P31350 1-389): T1 sequence (P31350 1-389)
Nature of the series: RNR activity in extracts of MOLT-4 tumor xenografts. In kind it is in vivo, mouse. Conditions: mice treated for 12 days, 100 mg/kg. The essentials: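 RNR activity was measured in extracts of subcutaneous MOLT-4 xenografts from NSG mice dosed orally for 12 days with vehicle (solutol-15) or 100 mg/kg test compound.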

For series [5], the target named is T3, immobilized full-length hRRM2 (Homo sapiens, UniProt P31350).
T3 sequence (P31350 1-389): T1 sequence (P31350 1-389)
Nature of the series: Surface plasmon resonance, immobilized full-length hRRM2. Type of series: binding. The following applies: 0.0 – 50.0 µM compound. The essentials:
(§1)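 Surface plasmon resonance on a Biacore […], with full-length or C-terminally truncated hRRM2 immobilised on CM4 sensor chips. Test compound was injected at 0.0–50.0 µM and binding was read from sensorgrams.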

Another series deals with KBHURs cells. The series can be described thus: Real-time cell proliferation. Type of series: cell-based, human. The following applies: COH29 2–250 µM. The essentials: (§2)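 Cell proliferation was followed by real-time electronic cell sensing (RT-CES, W200 16X) with 2,500 cells seeded per well. From 24 h after seeding, the cell index was recorded every half hour for 120 hours. Quadruplicate samples were used, and traces show the mean of 4 replicates.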

Series [6] relates to hRRM2 protein level in KB cells. The series can be described thus: Western blot of hRRM2 protein level, KB cells. In kind it is cell-based, human. Conditions: 20 µM. An outline of the steps:
(§3)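 KB and TOV-112D cells were treated with 20 µM test compound for a series of times. Lysates were western blotted for hRRM2, with β-actin as loading control.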
(A western blot detects proteins with antibodies after separation by electrophoresis.)

Series [7] concerns hRRM2 protein level in TOV-112D cells. Nature of the series: Western blot of hRRM2 protein level, TOV-112D cells. Type of series: cell-based, human. The following applies: 20 µM. An outline of the steps: as §3
The test system of series [8] is dNTP pools in MOLT-4 tumor xenografts. The series can be described thus: Intratumoral dNTP pools of MOLT-4 tumor xenografts. Type of series: in vivo, mouse. The following applies: MOLT-4 xenografts, treated vs. control.
A further series in a line: Tolerability in mice. Type of series: in vivo. The following applies: up to a daily dose of 500 mg/kg.
Series [9] concerns KB cells. Nature of the series: Real-time cell proliferation. Type of series: cell-based, human. Conditions: 20 µM COH29, 20 µM Gem or 1 mM HU. The essentials: as §2
Series [10] deals with KB cells. The series can be described thus: Cell cycle and apoptosis by flow cytometry, KB cells. Type of series: cell-based, human. The essentials: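 After 48 h of treatment, KB cells were analysed on a FACScalibur flow cytometer. Propidium iodide staining gave cell-cycle distribution and Annexin V signal gave apoptosis.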
In general terms: Flow cytometry measures light scatter and fluorescence of single cells or particles in a stream.

The target in series [11] is T4, C-terminal truncated hRRM2 (Homo sapiens, UniProt P31350).
T4 sequence (P31350 1-348 limits assumed): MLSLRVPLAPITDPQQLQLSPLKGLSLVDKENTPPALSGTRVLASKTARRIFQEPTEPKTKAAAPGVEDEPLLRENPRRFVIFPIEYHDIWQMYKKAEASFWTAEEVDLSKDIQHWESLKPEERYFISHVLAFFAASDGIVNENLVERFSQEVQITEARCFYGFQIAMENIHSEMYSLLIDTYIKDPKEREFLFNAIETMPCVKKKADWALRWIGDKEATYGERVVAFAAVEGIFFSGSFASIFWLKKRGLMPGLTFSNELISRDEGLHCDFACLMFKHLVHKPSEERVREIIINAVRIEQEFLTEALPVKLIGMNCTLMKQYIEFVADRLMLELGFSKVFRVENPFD
Nature of the series: Surface plasmon resonance, C-terminal truncated hRRM2. Type of series: binding. Conditions: 0.0 – 50.0 µM compound. The essentials:
as §1
For orientation: Surface plasmon resonance follows binding to a sensor surface in real time, without labels.

In the next series the target is T5, RRM1-RRM2 interaction (Homo sapiens, UniProt P31350).
T5 sequence (P31350 1-389): T1 sequence (P31350 1-389)
Type of series: binding. An outline of the steps:
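Surface plasmon resonance on a Biacore […] with hRRM2 immobilised on a CM4 chip. hRRM1 (0–1 µM) binding was first confirmed and a KD derived. A fixed 0.5 µM hRRM1 was then co-injected with test compound at 0–50 µM, and sensorgrams were read.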

Series [12] concerns KB cells. The series can be described thus: 72 h MTS viability assay, KB cells. Type of series: cell-based, human. The essentials:
(§4)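 72 h MTS viability test (CellTiter 96 AQueous) on 10 replicate wells per condition, following the kit instructions. IC50 is the concentration that lowers viability to 50% of the DMSO control. KB cells were grown in RPMI 1640 with 10% FBS and 1% penicillin-streptomycin at 37°C in humidified 5% CO2. KB-HURs and KB-Gem are KB-derived resistant clones.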

The test system of series [13] is NCI broad panel of 60 human cancer cell lines. Nature of the series: NCI 60 human cancer cell line panel, MTT cytotoxicity. In kind it is cell-based. The following applies: 10 µM.
Series [14] concerns KB-Gem cells. Nature of the series: Real-time cell proliferation. Type of series: cell-based, human. The following applies: COH29 2–250 µM.
In series [15] the test system is KB-HURs cells. Nature of the series: 72 h viability assay, HU-resistant KB clone. Type of series: cell-based, human. The essentials: as §4
The next series relates to NHDF cells. The series can be described thus: 72 h viability assay, normal dermal fibroblasts. Type of series: cell-based. The following applies: Homo sapiens, read-out: IC50, viability.
The target in series [16] is T6, endogenously expressed RNR in KB cells (Homo sapiens, UniProt P31350).
T6 sequence (P31350 1-389): T1 sequence (P31350 1-389)
The series can be described thus: RNR activity in cell lysates of KB cells. Type of series: cell-based. Conditions: 24 h incubation, 10 µM.

Series [17] deals with dNTP pools in MOLT-4 cells. Nature of the series: dNTP pools in MOLT-4 cells. Type of series: cell-based, human. The following applies: 10 µM, by 24 h. The essentials:
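MOLT-4 cells were exposed to 10 µM test compound or left untreated (control). dATP, dCTP and dGTP levels were measured after 4, 8 and 24 h.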

A further series deals with TOV-112D tumor xenograft. Nature of the series: TOV-112D tumor xenograft in mice. Type of series: in vivo, mouse. The following applies: 200, 300, or 400 mg/kg/day oral, 7 days. The essentials:
(§5)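 Female NSG (NOD/SCID/IL2Rgamma null) mice, 8–10 weeks old, received 5×10^6 MOLT-4 or TOV-112D cells subcutaneously in the right flank. Tumour volume was taken as 0.5×l×w2. Once tumours reached about 70 mm3, test compound in 30% solutol was given daily by gavage on a one- or two-dose schedule. Mice were sacrificed on day 28 after implantation; 4 animals/group, mean ± SD.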

Series [18] deals with KB-Gem cells. The series can be described thus: 72 h viability assay, gemcitabine-resistant KB clone. Type of series: cell-based. Conditions: Homo sapiens, read-out: IC50, toxicity assay. The essentials:
as §4

The test system of another series is MOLT-4 tumor xenograft. The series can be described thus: MOLT-4 tumor xenograft in mice. Type of series: in vivo, mouse. The following applies: twice-daily oral dosing 50 mg/kg and 100 mg/kg, Day 12. An outline of the steps: as §5
Where [19] appears, read: female, Balb/c nude, mouse, plasma, po, 800 mg/kg.
The mark [20] stands for this setting: Homo sapiens, KB, read-out: IC50, cell proliferation/viability.

As for `NC(=S)NN=Cc1ncccc1N` [3-AP, 3-aminopyridine-2-carboxaldehyde thiosemicarbazone], in the series on KB-HURs cells [1], the “activity in KBHURs” value is reported as “active”. Also, the “toxicities reported from the phase I trial” value in series [2] was “hypoxia, respiratory distress, and methemoglobulinemia”.
The molecule `O=C(Nc1nc(-c2ccc(O)c(O)c2)c(-c2ccccc2)s1)c1ccc(O)c(O)c1` [COH29, N-(4–(3,4-dihydroxyphenyl)-5-phenylthiazol-2-yl)-3,4-dihydroxybenzamide] displayed a peak plasma concentration in series [3] (PO 800 mg/kg in 30% solutol, female Balb/c nude mice) of 10 µM. For the same molecule, the Tmax (in general, the time at which the peak concentration occurs) in series [3] (setting [19]) worked out at 30 min. Besides, the concentration at 24 h in series [3] (setting [19]) was approximately 0.2 µM. Also, the IC50 was 16 µM on recombinant hRRM2/hRRM1; 8 µM in the series with KB cells [12] (setting [20]); 8 µM with KB-HURs cells [15] (Homo sapiens, read-out: IC50, toxicity assay); 82 µM in the series with NHDF cells; 8 µM in the series on KB-Gem cells [18]. Further, the “RNR activity in extracts of MOLT-4 tumor xenografts” value in [4] was “dramatically lower”. The “interaction with immobilized full-length hRRM2 (sensorgram)” value in series [5] is on record as “dose-dependent interaction”. Further, the “real-time growth of KBHURs” value in the series with KBHURs cells is “remained sensitive”. In addition, the hRRM2 protein level entry in series [6] and in [7] was “unaffected” in each case. In [8], the “intratumoral dNTP pools” value is given as “decreased”. In addition, the “tolerability, side effects” value in “Tolerability in mice” was “no appreciable side effects”. Besides, in the series on KB cells [9], the “real-time KB cell growth after addition at 24 h” value (“real-time KB cell growth” below) is listed as “essentially halted”. Moreover, the apoptosis entry in the series on KB cells [10] is listed as “underwent apoptosis”. Also, the cell cycle distribution entry with KB cells [10] (48 h treatment) is recorded as “arrested at S-phase”. Moreover, the “binding after removal of 41 C-terminal amino acids from hRRM2” value in series [11] was “greatly decreased”. For the same molecule, the “effect on RRM1-RRM2 binding” value at RRM1-RRM2 interaction (0.5 µM RRM1, 0 – 50 µM compound) is given as “interfered with RRM1-RRM2 binding in a dose-dependent manner”. Further, at RRM1-RRM2 interaction (12.5 µM compound, 0.5 µM RRM1), the “effect on RRM1-RRM2 interaction at low dose” value is “enhanced RRM1-RRM2 interaction”. In addition, the “effect on RRM1-RRM2 complex at higher dose” value on RRM1-RRM2 interaction (> 25µM compound, 0.5 µM RRM1) is “disrupted the complex”. The “cytotoxicity in NCI 60 panel” value in [13] was “Impressive inhibition of most of the cancer cell lines”. The “real-time growth of KB-Gem” value with KB-Gem cells [14] was “cytotoxic activity is strong and is unaffected by Gem resistance”. For the same molecule, in series [16], the “decrease of endogenously expressed RNR activity” value was “approximately 50%”. For the same molecule, in series [17], the “levels of dATP, dCTP and dGTP” value is recorded as “all pools were greatly decreased”. In addition, the “TOV-112D tumor xenograft growth” value with TOV-112D tumor xenograft is given as “dose-dependent inhibition”. For the same molecule, the “MOLT-4 tumor xenograft growth” value in the series on MOLT-4 tumor xenograft was “dose-dependent inhibition”.
Consider `Nc1ccn([C@@H]2O[C@H](CO)[C@@H](O)C2(F)F)c(=O)n1` [Gem, gemcitabine], for which the “real-time KB cell growth” value in the series with KB cells [9] is given as “cell growth continued”. Moreover, the IC50 in the series on KB cells [12] (setting [20]) was 9 µM; with KB-Gem cells [18] it was 1000 µM.
On to `NC(=O)NO` [HU, hydroxyurea], for which, in the series with KB cells [9], the “real-time KB cell growth” value is “cell growth continued”. The IC50 with KB cells [12] (read-out: IC50, cell proliferation/viability, KB cells) came to 180 µM; with KB-HURs cells [15] (read-out: IC50, toxicity assay, KB-HURs), 320 µM.
